What was measured:
[1] = tested on: Rattus norvegicus; assay: Immunosuppressive activity against skin allograft in F344 recipient (rat) from LEW donor (rat) at a concentration of 3 mg/kg; format: functional
Outline: (§1)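 MHC-compatible skin allograft: LEW (RT1^l) donor skin to F344 (RT1^lv1) recipients, all rats 4-6 weeks old. Full-thickness 2.0 × 2.0 cm grafts were placed on the recipient's lateral thorax under sterile bactericidal gauze. Read-out was mean survival time in days ± SE, with four animals per group. Deaths were scored as toxic.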

[2] = tested on: Rattus norvegicus; assay: Immunosuppressive activity against skin allograft in F344 recipient (rat) from LEW donor (rat) at a concentration of 10 mg/kg; format: functional; outline: as §1
[3] = species on record: Rattus norvegicus; assay: Lymphocyte-decreasing effect against F344 rats.; format: functional; conditions: for ED50: read-out: ID50 (the source's name)
Outline: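 F344 rats aged 5 weeks were dosed intraperitoneally in 20% hydroxypropyl-β-cyclodextrin. Peripheral blood was taken 24 h later and total lymphocytes counted by lymphocyte gating. ID₅₀/ID₈₀ is the lowest dose lowering the lymphocyte count by 50% or 80% of the vehicle-treated control.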

[4] = species on record: Rattus norvegicus; assay: T cell-decreasing effect in spleen cells of WKAH rat which were injected into foot-pad of LEW rat.; format: functional; conditions: read-out: ID50 (the source's name)
Outline: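 T-cell decrease was measured in the popliteal node gain model: WKAH spleen cells (5 × 10⁶) injected into the LEW rat footpad, with oral dosing for 4 days from the day of injection. Blood T-cells were counted by two-colour flow cytometry with FITC anti-rat CD3 (1F4) and PE anti-rat CD45RA (OX-33). Value is ID₅₀ (mg/kg).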

[5] = species on record: Rattus norvegicus; assay: Immunosuppressive activity against LEW rats injected with spleen cells of WKAH rat in Popliteal Lymph Node Gain Assay.; format: functional; conditions: read-out: ID50 (the source's name)
Outline: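 Popliteal lymph node gain: WKAH rat (RT1^k) spleen cells, 5 × 10⁶, injected into footpad of LEW rats (RT1^l) to enlarge the draining popliteal node. Compound given orally for 4 days starting on the day of cell injection, then popliteal node weighed. Value is ID₅₀ (mg/kg).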

[6] = tested on: Rattus norvegicus; assay: Immunosuppressive activity against skin allograft in F344 recipient (rat) from LEW donor (rat) at a concentration of 0.1 mg/kg; format: functional; outline: as §1
[7] = tested on: Rattus norvegicus; assay: Immunosuppressive activity against skin allograft in F344 recipient (rat) from LEW donor (rat) at a concentration of 0.3 mg/kg; format: functional; outline: as §1
[8] = tested on: Rattus norvegicus; assay: Immunosuppressive activity against skin allograft in F344 recipient (rat) from LEW donor (rat) at a concentration of 1 mg/kg; format: functional; outline: as §1
[9] = tested on: Rattus norvegicus; assay: Immunosuppressive activity against skin allograft in F344 recipient (rat) from LEW donor (rat) at a concentration of 10 mg/kg; Toxic; format: functional, organism-based; parameters: dose 10 mg/kg
[10] = tested on: Rattus norvegicus; assay: Immunosuppressive activity against skin allograft in F344 recipient (rat) from LEW donor (rat) at a concentration of 3 mg/kg; Toxic; format: functional, organism-based; parameters: dose 3 mg/kg
[11] = tested on: Rattus norvegicus; assay: Immunosuppressive activity against skin allograft in F344 recipient (rat) from LEW donor (rat) at a concentration of 30 mg/kg; format: functional; outline: as §1

| Structure (SMILES) | ID80 [3] | ED50 [3] | ED50 [4] | ED50 [5] | MST [8] | other results |
| --- | --- | --- | --- | --- | --- | --- |
| CCCCCCCc1ccc(CCCC(N)(CO)CO)cc1.Cl | >3 mg/kg | > 3 mg/kg | – | – | – | MST [1]: 9 days; MST [2]: 10.5 days |
| CCCCCCCOc1ccc(CC[C@](N)(CO)CCC)cc1 | – | – | > 10 mg/kg | > 10 mg/kg | – | – |
| CCCCCCCCCc1ccc(CC(N)(CO)CO)cc1.Cl | >3 mg/kg | > 3 mg/kg | – | – | – | MST [1]: 9.8 days; MST [2]: 11.8 days |
| CCCCCCCCc1ccc(CCC(N)(CO)CO)cc1.Cl [FINGOLIMOD HYDROCHLORIDE] | 0.1 mg/kg | 0.03 mg/kg | 0.024 mg/kg | 0.0097 mg/kg | 39.5 days | MST [1]: 52 days; MST [6]: 25.3 days; MST [7]: 31.3 days; MST [9]: Toxic |
| CCCCCCCC(O)c1ccc(CCC(N)(CO)CO)cc1 (stereo unspecified) | 0.3 mg/kg | 0.1 mg/kg | – | – | – | – |
| CCCCCCCOc1ccc(CCC(N)(CO)CCO)cc1 (stereo unspecified) | – | – | 0.055 mg/kg | 0.038 mg/kg | – | – |
| CCCCCCCCc1ccccc1CCC(N)(CO)CO.Cl | >3 mg/kg | > 3 mg/kg | – | – | – | – |
| CCCCCCCCc1ccc(CCC(N)(CO)C(=O)O)cc1 (stereo unspecified) | – | – | > 10 mg/kg | > 10 mg/kg | – | – |
| CCCCCCc1ccc(CCCCC(N)(CO)CO)cc1 | >3 mg/kg | > 3 mg/kg | – | – | – | MST [1]: 13.8 days; MST [2]: 18.8 days |
| Cl.NC(CO)(CO)CCCCCCCCCCc1ccccc1 | 1 mg/kg | 0.3 mg/kg | – | – | 27 days | MST [10]: Toxic; MST [6]: 11.5 days; MST [7]: 21.5 days |
| CCCCCCCCCc1ccc(CCC(N)(CO)CO)cc1.Cl | 0.1 mg/kg | 0.03 mg/kg | – | – | 32 days | MST [10]: Toxic; MST [7]: 23 days |
| CCCCCCCOc1ccc(CC[C@](N)(CO)CCO)cc1.Cl | – | – | 4.2 mg/kg | 4.2 mg/kg | – | – |
| CCCCCCCOc1ccc(CCC(N)(CO)CCCC)cc1 (stereo unspecified) | – | – | > 10 mg/kg | > 10 mg/kg | – | – |
| CCCCCCCCCCc1ccc(CCC(N)(CO)CO)cc1.Cl | 0.1 mg/kg | 0.1 mg/kg | – | – | 48 days | MST [10]: Toxic; MST [6]: 20 days; MST [7]: 37.8 days |
| CCCCCCCOc1ccc(CCC(N)(CO)C(C)C)cc1.Cl (stereo unspecified) | – | – | 4.5 mg/kg | – | – | – |
| CCCCCCCC(=O)c1ccc(CCC(N)(CO)CO)cc1 | 0.3 mg/kg | 0.03 mg/kg | – | – | 32.5 days | MST [10]: Toxic; MST [6]: 19.8 days; MST [7]: 25.5 days |
| C/C=C/C[C@@H](C)[C@@H](O)[C@H]1C(=O)N[C@@H](CC)C(=O)N(C)CC(=O)N(C)[C@@H](CC(C)C)C(=O)N[C@@H](C(C)C)C(=O)N(C)[C@@H](CC(C)C)C(=O)N[C@@H](C)C(=O)N[C@H](C)C(=O)N(C)[C@@H](CC(C)C)C(=O)N(C)[C@@H](CC(C)C)C(=O)N(C)[C@@H](C(C)C)C(=O)N1C [CYCLOSPORINE] | >30 mg/kg | > 30 mg/kg | > 30 mg/kg | – | 8 days | MST [1]: 10.8 days; MST [11]: 19.8 days |
| CCCCCCCCc1ccc(CCC(C)(N)CCO)cc1.Cl (stereo unspecified) | – | – | > 10 mg/kg | > 10 mg/kg | – | – |
| CCCCCCCCCCCCCCc1ccc(CCC(N)(CO)CO)cc1.Cl | >3 mg/kg | 1 mg/kg | – | – | – | – |
| CCCCCCCOc1ccc(CCC(N)(CC)CO)cc1.Cl (stereo unspecified) | – | – | 0.044 mg/kg | – | – | – |
| CCCCCCCCCCCCc1ccc(CCC(N)(CO)CO)cc1.Cl | 1 mg/kg | 0.1 mg/kg | – | – | 40.5 days | MST [1]: 53 days; MST [6]: 12 days; MST [7]: 22.8 days; MST [9]: Toxic |
| CCCCCCCSc1ccc(CCC(N)(CO)CO)cc1 | 0.03 mg/kg | 0.03 mg/kg | – | – | 44.5 days | MST [10]: Toxic; MST [6]: 22.3 days; MST [7]: 36 days |

| Structure (SMILES) | ID80 [3] | ED50 [3] | ED50 [4] | ED50 [5] | MST [8] | other results |
| --- | --- | --- | --- | --- | --- | --- |
| CCCCCCCCCCCc1ccc(CCC(N)(CO)CO)cc1.Cl | 0.1 mg/kg | 0.1 mg/kg | – | – | 39.3 days | MST [10]: Toxic; MST [7]: 23.3 days |
| CCCCCCCCCCCCCCC(N)(CO)CO.Cl | 0.3 mg/kg | 0.3 mg/kg | – | – | 37.3 days | MST [1]: 45.5 days; MST [6]: 13.8 days; MST [7]: 26.5 days; MST [9]: Toxic |
| CCCCCCCCc1ccc(CCC(N)CO)cc1.Cl (stereo unspecified) | – | – | > 10 mg/kg | > 10 mg/kg | – | – |
| CCCCCCCCCCCCCc1ccc(CCC(N)(CO)CO)cc1.Cl | 1 mg/kg | 0.03 mg/kg | – | – | – | – |
| CCCCCCCOc1ccc(CC[C@@](N)(CO)CCO)cc1.Cl | – | – | 0.018 mg/kg | 0.017 mg/kg | – | – |
| CCCCCCCOc1ccc(CCC(N)(CO)CO)cc1.Cl | 0.1 mg/kg | 0.03 mg/kg | 0.014 mg/kg | – | 33.8 days | MST [1]: 39.5 days; MST [6]: 15 days; MST [7]: 23.5 days; MST [9]: Toxic |
| CCCCCCCN(C)c1ccc(CCC(N)(CO)CO)cc1.Cl | 1 mg/kg | 1 mg/kg | – | – | 21.3 days | MST [1]: 29 days; MST [9]: Toxic |
| CCCCCCCc1ccc(CCC(N)(CO)CO)cc1.Cl | 0.3 mg/kg | 0.1 mg/kg | – | – | – | – |
| CCCCCCCCc1ccc(CCC(N)(CO)CCCO)cc1.Cl (stereo unspecified) | – | – | 0.021 mg/kg | 0.085 mg/kg | – | – |
| CCCCCCCCCCc1ccc(C(N)(CO)CO)cc1.Cl | >3 mg/kg | 0.3 mg/kg | – | – | – | – |
| CCCCCCCCc1cccc(CCC(N)(CO)CO)c1.Cl | >3 mg/kg | > 3 mg/kg | – | – | – | – |
| C=CCC(N)(CO)CCc1ccc(OCCCCCCC)cc1 (stereo unspecified) | – | – | 3.1 mg/kg | 1.9 mg/kg | – | – |
| CCCCc1ccc(CCCCCCC(N)(CO)CO)cc1.Cl | 1 mg/kg | 0.3 mg/kg | – | – | – | MST [1]: 9.8 days; MST [2]: 13.5 days |
| CCCCCCCCc1ccc(CCC(N)(CO)CCO)cc1 (stereo unspecified) | – | – | 0.12 mg/kg | 0.009 mg/kg | – | – |
| CCCCCCCCc1ccc(CCC(N)(CO)CO)s1.Cl | >3 mg/kg | 1 mg/kg | – | – | 17.3 days | MST [1]: 21 days; MST [7]: 13 days |
| CCCCCCCOc1ccc(CC[C@@](C)(N)CO)cc1.Cl | – | – | 0.0092 mg/kg | – | – | – |
| CCCCCCCOc1ccc(CC[C@@](N)(CO)CCC)cc1 | – | – | 4.4 mg/kg | – | – | – |
| CCc1ccc(CCCCCCCCC(N)(CO)CO)cc1.Cl | >3 mg/kg | > 3 mg/kg | – | – | – | MST [1]: 8.5 days; MST [2]: 8.6 days |
| CCCCCCCCc1ccc(CCC(N)(CCO)CCO)cc1 | – | – | > 10 mg/kg | > 10 mg/kg | – | – |
| CCCCCCCOc1ccc(CCC(N)(CO)CCC)cc1 (stereo unspecified) | – | – | 7.3 mg/kg | – | – | – |
| CCCCCCC/C(=N\O)c1ccc(CCC(N)(CO)CO)cc1 | 1 mg/kg | 0.03 mg/kg | – | – | – | – |
